A short description of experiment [1]: Cell cycle arrest in human MDA-MB-231 cells assessed as accumulation at G2/M phase at 2 uM after 24 hrs by propidium iodide staining based FACS analysis (reference value: 26 %). It is filed as functional. In a few lines: (§1)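 MDA-MB-231 at 1×10^6 cells/well treated with 1, 2 or 4 µM for 24 h, with a DMSO control. Cells harvested by trypsin, washed with PBS and fixed in 70% ethanol for 30 min at 4 °C. Stained 15 min at room temperature in the dark with PI buffer containing Triton X and DNase-free RNase A. Analysed by flow cytometry; G0/G1, S and G2/M fractions quantified.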

Experiment [2] deals with MDA-MB-231. Briefly: Antimigratory activity against human MDA-MB-231 cells assessed inhibition of cell migration towards wound area at 2 to 4 uM up to 24 hrs by phase contrast microscopic analysis. The experiment is classed as functional, cell-based. Summed up:
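MDA-MB-231 seeded at 5×10^5 cells/well and grown 24 h to a confluent monolayer. Monolayer scratched with a 200 µL pipette tip and washed twice with PBS to remove non-adherent cells. Medium with compound at 1, 2 or 4 µM added. Wound closure photographed by phase contrast microscopy at 0 and 24 h after treatment.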

Experiment [3] is described as follows: Cell cycle arrest in human MDA-MB-231 cells assessed as accumulation at S phase at 1 uM after 24 hrs by propidium iodide staining based FACS analysis (reference value: 24.6 %). The experiment is classed as functional. Summed up:
as §1

Experiment [4] in a line: Cell cycle arrest in human MDA-MB-231 cells assessed as accumulation at G0/G1 phase at 1 uM after 24 hrs by propidium iodide staining based FACS analysis (reference value: 50.4 %). The experiment is classed as functional. Summed up: as §1
Experiment [5] is described as follows: Cell cycle arrest in human MDA-MB-231 cells assessed as accumulation at S phase at 2 uM after 24 hrs by propidium iodide staining based FACS analysis (reference value: 24.6 %). The experiment is classed as functional. In a few lines:
as §1

Experiment [6] has as its system MDA-MB-231. Briefly: Induction of apoptosis in human MDA-MB-231 cells assessed as cell wall deformation at 1 to 4 uM after 24 hrs by phase contrast microscopic analysis. The experiment is classed as functional, cell-based. Summed up:
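MDA-MB-231 treated at 1, 2 or 4 µM for 24 h. Morphology examined and photographed by phase contrast microscopy against untreated control cells.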

The subject of experiment [7] is MDA-MB-231. In words: Induction of apoptosis in human MDA-MB-231 cells assessed as formation of horse-shoe shaped nuclei at 2 uM after 24 hrs by AO/EB-dual staining based fluorescent microscopic analysis. The experiment is classed as functional, cell-based. In a few lines:
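MDA-MB-231 plated at 1×10^6 cells/mL and treated at 1, 2 or 4 µM, with a DMSO control. Incubation time is given as 48 h in the methods and 24 h in the figure legend. AO and EB added at 10 µg/mL each. Cells viewed within 10 min by fluorescence microscopy (excitation 488 nm, emission 550 nm) at 200×.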

In experiment [8] the test system is MDA-MB-231. Briefly: Induction of apoptosis in human MDA-MB-231 cells assessed as formation of horse-shoe shaped nuclei at 1 to 4 uM after 24 hrs by DAPI dye-based fluorescent microscopic analysis. The experiment is classed as functional, cell-based. Summed up:
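MDA-MB-231 grown at 1×10^6 cells/well in 6-well plates and treated at 1.0, 2.0 or 4.0 µM for 24 h, with untreated controls. Cells washed twice with PBS, fixed in 4% paraformaldehyde and stained with 10 µg/mL DAPI. Nuclei examined by fluorescence microscopy (excitation 359 nm, emission 461 nm) at 200×.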

For experiment [9], the system named is MDA-MB-231. Briefly: Induction of apoptosis in human MDA-MB-231 cells assessed as loss of mitochondrial membrane potential at 1 uM after 24 hrs by rhodamine-123 -based spectrofluorometric analysis relative to control. The experiment is classed as functional. In a few lines:
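MDA-MB-231 cells were plated at 5×10^5 cells/mL in 6-well plates, left to adhere overnight, then treated 24 h at 1, 2 and 4 μM. Cells were trypsinized, washed in PBS and loaded with rhodamine-123 (10 μg/mL) in PBS for 30 min at room temperature. After two PBS washes, fluorescence was read by spectrofluorometer (ex 480/em 530 nm). Loss is expressed against control; three independent experiments in triplicate.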

For experiment [10], the system named is MDA-MB-231. Briefly: Induction of apoptosis in human MDA-MB-231 cells assessed as decrease in Bcl2 expression after 24 hrs by Western blot analysis. It is filed as functional, cell-based. Summed up: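 MDA-MB-231 treated at 1, 2 or 4 µM for 24 h. Whole-cell extracts prepared in RIPA buffer. Blots probed with rabbit anti-caspase-3, anti-Bcl2 and anti-β-actin (1:1000) and anti-Bax (1:500), then HRP secondaries and ECL detection. Membranes stripped and reprobed. Bands quantified by densitometry as fold change versus control. Mean ± SEM, n=3.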

In experiment [11] the test system is MDA-MB-231. In words: Induction of apoptosis in human MDA-MB-231 cells assessed as viable cells at 2 uM after 24 hrs by Annexin V-FITC/propidium iodide-staining based FACS analysis (reference value: 89.5 %). The experiment is classed as functional. The settings on record: MDA-MB-231, 24 h, read-out: Activity.
For experiment [12], the system named is MDA-MB-231. Briefly: Induction of apoptosis in human MDA-MB-231 cells assessed as late apoptotic cells at 2 uM after 24 hrs by Annexin V-FITC/propidium iodide-staining based FACS analysis (reference value: 3.6 %). It is filed as functional.
Experiment [13] has as its system MDA-MB-231. Briefly: Induction of apoptosis in human MDA-MB-231 cells assessed as necrotic cells at 2 uM after 24 hrs by Annexin V-FITC/propidium iodide-staining based FACS analysis (reference value: 2.8 %). The experiment is classed as functional.
Experiment [14] concerns MDA-MB-231. In words: Induction of apoptosis in human MDA-MB-231 cells assessed as necrotic cells at 4 uM after 24 hrs by Annexin V-FITC/propidium iodide-staining based FACS analysis (reference value: 2.8 %). It is filed as functional.
Experiment [15] concerns MDA-MB-231. Briefly: Induction of apoptosis in human MDA-MB-231 cells assessed as early apoptotic cells after 24 hrs by Annexin V-FITC/propidium iodide-staining based FACS analysis. The experiment is classed as functional, cell-based.
For experiment [16], the system named is MDA-MB-231. In words: Induction of apoptosis in human MDA-MB-231 cells assessed as late apoptotic cells after 24 hrs by Annexin V-FITC/propidium iodide-staining based FACS analysis. It is filed as functional, cell-based.
The nature of experiment [17]: Cytotoxicity against human DU145 cells assessed as growth inhibition at 50 uM after 48 hrs by MTT assay relative to control. The experiment is classed as functional. The following applies: DU-145, 48 h, read-out: GI. In a few lines: (§2)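 Cells grown in DMEM or MEM with 10% FBS at 37 °C, 5% CO2. Seeded at 1×10^4 cells/well, incubated 48 h, then exposed to compound for 48 h with vehicle control. MTT (5 mg/mL stock) added for 4 h; formazan dissolved in DMSO, absorbance read at 570 nm. Preliminary screen at 50 µM. Compounds giving >50% inhibition were tested for dose-response curves; IC50 derived by linear regression of % inhibition versus concentration. Mean of three independent experiments in triplicate.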

Experiment [18] in a line: Cytotoxicity against human BT549 cells assessed as growth inhibition at 50 uM after 48 hrs by MTT assay relative to control. It is filed as functional. The settings on record: BT-549, 48 h, read-out: GI. In a few lines: as §2
Experiment [19] is described as follows: Cytotoxicity against human A549 cells assessed as growth inhibition at 50 uM after 48 hrs by MTT assay relative to control. The following applies: A549, 48 h, read-out: GI. It is filed as functional. Summed up: as §2
The nature of experiment [20]: Cell cycle arrest in human MDA-MB-231 cells assessed as accumulation at G2/M phase after 24 hrs by propidium iodide staining based FACS analysis. The experiment is classed as functional. The settings on record: in the assay text read “G0/G1” for “G2/M”. Summed up:
as §1

Structures are written as SMILES. The source made the active and inactive calls. The calls are words filed in the database; no cut-off is given here.

The results in this text go back to ChEMBL document CHEMBL3865824, “New (E)-1-alkyl-1H-benzo[d]imidazol-2-yl)methylene)indolin-2-ones: Synthesis, in vitro cytotoxicity evaluation and apoptosis inducing studies” (Eur J Med Chem, 2016).

Consider `CC(C)n1c(/C=C2/C(=O)Nc3ccc(Br)cc32)nc2ccccc21`, for which the Activity in experiment [1] was 18.9%; in [3], 20.8%; in [4], 57.2%; in experiment [5] it was 17.7%; in the experiment on MDA-MB-231 [9] it was 25.2%; in the experiment on MDA-MB-231 [10], “Dose-dependent effect”. The Activity in the experiment with MDA-MB-231 [12] was 4.4%; in the experiment with MDA-MB-231 [13], 3.3%; in the experiment on MDA-MB-231 [14] it was 4.2%; in the experiment with MDA-MB-231 [15], “Dose-dependent effect”; in the experiment on MDA-MB-231 [16], “Dose-dependent effect”; in [20] it was “Dose-dependent effect”. Besides, in the experiment with MDA-MB-231 [2], the inhibition result was “Active”. In addition, the result in the experiment with MDA-MB-231 [6], in the experiment with MDA-MB-231 [7] and in the experiment with MDA-MB-231 [8] was Active. Also, the viability at 2 µM in the experiment on MDA-MB-231 [11] came to 73.6%. In addition, the inhibition of growth at 50 µM in experiment [17], in experiment [18] and in experiment [19] was above 50% each time.
